Laboratory results: ChEMBL document CHEMBL3526029, “Disposition and metabolism of GSK2251052 in humans: a novel boron-containing antibiotic” (Drug Metab Dispos, 2013)

Assays:
Blood [1] = test: Cmax in healthy human whole blood assessed as radioactivity at 1500 mg, iv infusion for 1 hr as single dose; type: ADME, organism-based; parameters: dose 1500 mg, route intravenous; details: in vivo
Summary of the method: (§1)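 Six fasted healthy men received 1500 mg [14C]GSK2251052 as a 1-h i.v. infusion. Blood and plasma were sampled from predose to 336 h after infusion start. Radioactivity was counted by LSC; plasma below 870 ng eq/ml was reanalysed by accelerator MS, with predose background subtracted. Noncompartmental analysis used actual sampling times, linear-up/log-down trapezoids and CL = dose/AUC(0-∞).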

Blood [2] = test: Clearance in healthy human whole blood assessed as radioactivity at 1500 mg, iv infusion for 1 hr as single dose; type: ADME, organism-based; details: in vivo; summary of the method: as §1
Blood [3] = test: Tmax in healthy human whole blood assessed as radioactivity at 1500 mg, iv infusion for 1 hr as single dose; type: ADME, organism-based; details: in vivo
Summary of the method: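 Healthy men got a single 1500 mg [14C] dose by 1 h i.v. infusion. K2EDTA blood was sampled up to 336 h. Radioactivity in blood and plasma was measured by LSC, with AMS for plasma below LLQ. Parent and M3 were measured by LC/MS/MS (5–10,000 ng/ml range). Noncompartmental analysis used actual times, with t1/2 = ln2/λz and Tmax observed directly, timed from infusion start.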

[4] = Drug recovery in healthy human urine at 1500 mg, iv infusion for 1 hr as single dose after 72 hrs; type: ADME, organism-based; details: read-out: Drug recovery
[5] = Drug recovery in healthy human feces at 1500 mg, iv infusion for 1 hr as single dose after 192 hrs; type: ADME, organism-based; details: faeces, read-out: Drug recovery
[6] = Drug recovery in healthy human feces at 1500 mg, iv infusion for 1 hr as single dose after 264 hrs; type: ADME, organism-based; details: faeces, read-out: Drug recovery
Plasma [7] = test: AUC (0 to t) in healthy human plasma assessed as radioactivity at 1500 mg, iv infusion for 1 hr as single dose; type: ADME, organism-based; details: in vivo; summary of the method: as §1
Plasma [8] = test: AUC (0 to infinity) in healthy human plasma assessed as radioactivity at 1500 mg, iv infusion for 1 hr as single dose; type: ADME, organism-based; parameters: dose 1500 mg, time infinity, route intravenous; details: in vivo; summary of the method: as §1
Plasma [9] = test: Cmax in healthy human plasma assessed as radioactivity at 1500 mg, iv infusion for 1 hr as single dose; type: ADME, organism-based; parameters: dose 1500 mg, route intravenous; details: in vivo; summary of the method: as §1
Plasma [10] = test: Volume of distribution at steady state in healthy human plasma assessed as radioactivity at 1500 mg, iv infusion for 1 hr as single dose; type: ADME, organism-based; details: in vivo
Summary of the method: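 Healthy males got a 1500 mg [14C] dose as a 1-h IV infusion. K2EDTA blood was taken at serial times to 336 h. Radioactivity in blood and plasma was measured by LSC; plasma below 870 ng eq/ml was re-measured by accelerator mass spectrometry. Vss = CL × MRT, with CL = dose/AUC(0-∞), from noncompartmental analysis on actual times.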

[11] = Drug recovery in healthy human feces at 1500 mg, iv infusion for 1 hr as single dose after 288 hrs; type: ADME, organism-based; details: faeces, read-out: Drug recovery
[12] = Drug recovery in healthy human feces at 1500 mg, iv infusion for 1 hr as single dose after 312 hrs; type: ADME, organism-based; details: read-out: Drug recovery
[13] = Drug recovery in healthy human feces at 1500 mg, iv infusion for 1 hr as single dose after 336 hrs; type: ADME, organism-based; details: read-out: Drug recovery
[14] = Total drug recovery in healthy human at 1500 mg, iv infusion for 1 hr as single dose after 48 hrs; type: ADME, organism-based; details: in vivo, read-out: Drug recovery
Summary of the method: (§2)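 Six healthy adult males, fasted ≥10 h, got one 1500 mg [14C]GSK2251052 dose ([…], 0.56 MBq) as a constant-rate 1-h IV infusion in 0.9% NaCl. Urine was collected at 0–6, 6–12 and 12–24 h, then in 24-h blocks to 336 h; feces in 24-h blocks. Urine was counted directly by LSC; feces were homogenized and combusted in duplicate before LSC. Cumulative recovery is given as mean % of dose.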

[15] = Total drug recovery in healthy human at 1500 mg, iv infusion for 1 hr as single dose after 96 hrs; type: ADME, organism-based; details: in vivo, read-out: Drug recovery; summary of the method: as §2
[16] = Total drug recovery in healthy human at 1500 mg, iv infusion for 1 hr as single dose after 120 hrs; type: ADME, organism-based; details: in vivo, read-out: Drug recovery
[17] = Total drug recovery in healthy human at 1500 mg, iv infusion for 1 hr as single dose after 168 hrs; type: ADME, organism-based; details: in vivo, read-out: Drug recovery
Homo sapiens = test: Toxicity in healthy human assessed as serious adverse events at 1500 mg, iv infusion for 1 hr as single dose; type: organism-based; details: in vivo
Summary of the method: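 Single-center, open-label phase I study in six healthy adult males, fasted ≥10 h. Each got one 1500 mg [14C]GSK2251052 dose as a constant-rate 1-h IV infusion. Safety was monitored throughout, with follow-up for at least 336 h after dosing.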

[18] = Drug recovery in healthy human urine at 1500 mg, iv infusion for 1 hr as single dose after 120 to 336 hrs by HPLC method; type: ADME, organism-based; details: in the assay text read “0 to 120 hrs” for “120 to 336 hrs”, read-out: Drug recovery
Summary of the method: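 Urine pooled by weight per subject over 0–120 h; 120–336 h pools from all subjects combined into one composite. Centrifuged at ~21,000g, then supernatant profiled by HPLC (Atlantis T3, ammonium acetate pH 4.5/methanol, 30°C) with radiochemical detection plus MS identification. Results are % of dose, corrected for centrifugation recovery measured by triplicate LSC.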

[19] = Drug metabolism in healthy human urine assessed as 3-(3-(2-amino-1-hydroxyethyl)-2-hydroxyphenoxy)propanoic acid formation at 1500 mg, iv infusion for 1 hr as single dose by mass spectrometry; type: ADME, organism-based; details: in vivo
Summary of the method: (§3)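 Urine was collected through 336 h after a 1500 mg [14C] i.v. 1-h infusion to six men. Samples were pooled by weight (0–120 h per subject; 120–336 h composite) and centrifuged. Profiling used HPLC (Atlantis T3, ammonium acetate pH 4.5/methanol, 30°C) with fraction radioactivity counting. Identity came from Orbitrap positive-ion accurate mass. Values were given as % dose, corrected for recovery.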

[20] = Drug metabolism in healthy human urine assessed as 2-(2-amino-1-hydroxyethyl)-6-(3-hydroxypropoxy)phenol formation at 1500 mg, iv infusion for 1 hr as single dose by mass spectrometry; type: ADME, organism-based; details: in vivo; summary of the method: as §3
[21] = Drug metabolism in human liver S9 fraction assessed as (S)-3-(3-(aminomethyl)-1-hydroxy-1,3-dihydrobenzo[c][1,2]oxaborol-7-yloxy)propanoicacid formation at 50 to 500 uM after 3 hrs by liquid scintillation counting in presence of NAD+; type: ADME, subcellular; details: s9, 3 h
Summary of the method: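 [14C]GSK2251052 was incubated in triplicate for 1 or 3 h at 37°C with 4 mg/ml S9 (monkey liver, lung or kidney; human liver), liver cytosol or liver microsomes and 7.5 mM NAD+. Buffer was pyrophosphate at pH 7.4, 8.4 or 8.8. Controls lacked cofactor or enzyme. Reactions were quenched with acetonitrile, counted by LSC, and pooled for radio-HPLC.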

[22] = Drug recovery in healthy human urine at 1500 mg, iv infusion for 1 hr as single dose after 192 hrs; type: ADME, organism-based; details: read-out: Drug recovery
[23] = Drug recovery in healthy human feces at 1500 mg, iv infusion for 1 hr as single dose after 72 hrs; type: ADME, organism-based; details: read-out: Drug recovery
[24] = Drug recovery in healthy human feces at 1500 mg, iv infusion for 1 hr as single dose after 144 hrs; type: ADME, organism-based; details: read-out: Drug recovery

Question: With `Cl.N[14CH2][C@H]1OB(O)c2c(OCCCO)cccc21` as the compound, how does the Cmax (Blood [1]) read?
Answer: The Cmax was 43700 ng/mL.

Question: And the CL (Blood [2])?
Answer: Its CL is 7.79 L/h.

Question: And the Tmax (Blood [3])?
Answer: Its Tmax is 55 min.

Question: And the dose excreted at 72 h [4]?
Answer: Its dose excreted at 72 h is 76.9%.

Question: And the dose excreted at 192 h [5]?
Answer: The dose excreted at 192 h was 7.6%.

Question: And the dose excreted at 264 h [6]?
Answer: Its dose excreted at 264 h is 7.6%.

Question: And the AUCt (Plasma [7])?
Answer: The AUCt was 191 µg·h/mL.

Question: What about the AUC (Plasma [8]) of the same compound?
Answer: Its AUC is 195 µg·h/mL.

Question: And the Cmax (Plasma [9])?
Answer: The Cmax was 24300 ng/mL.

Question: What about the Vdss (Plasma [10]) of the same compound?
Answer: The Vdss was 348 L.

Question: And the dose excreted at 288 h [11]?
Answer: Its dose excreted at 288 h is 7.6%.

Question: And the dose excreted at 312 h [12]?
Answer: Its dose excreted at 312 h is 7.6%.

Question: What about the dose excreted at 336 h [13] of the same compound?
Answer: The dose excreted at 336 h was 7.6%.

Question: And the dose excreted at 48 h [14]?
Answer: The dose excreted at 48 h was 70.5%.

Question: What about the dose excreted at 96 h [15] of the same compound?
Answer: Its dose excreted at 96 h is 87.5%.

Question: What about the dose excreted at 120 h [16] of the same compound?
Answer: Its dose excreted at 120 h is 90.7%.

Question: And the dose excreted at 168 h [17]?
Answer: Its dose excreted at 168 h is 94%.

Question: What about the Activity (Homo sapiens) of the same compound?
Answer: The Activity was “Non-toxic”.

Question: And the dose excreted [18]?
Answer: Its dose excreted is 28.9%.

Question: What about the Drug recovery [19] of the same compound?
Answer: The Drug recovery was “metabolite_detected”.

Question: What about the Drug recovery [20] of the same compound?
Answer: The Drug recovery was “metabolite_detected”.

Question: And the Drug metabolism [21]?
Answer: The Drug metabolism was “metabolite_not_detected”.

Question: And the dose excreted at 192 h [22]?
Answer: Its dose excreted at 192 h is 87.4%.

Question: And the dose excreted at 72 h [23]?
Answer: The dose excreted at 72 h was 4.3%.

Question: What about the dose excreted at 144 h [24] of the same compound?
Answer: Its dose excreted at 144 h is 7.5%.
